{"data": "Measured values from different studies", "RPS6KA2 N-terminal kinase domain": "Ribosomal protein S6 kinase alpha-2, N-terminal kinase domain (RPS6KA2, Homo sapiens, UniProt Q15349)", "RPS6KA2": "Ribosomal protein S6 kinase alpha-2 (RPS6KA2, Homo sapiens, UniProt Q15349)", "RPS6KA2 C-terminal kinase domain": "Ribosomal protein S6 kinase alpha-2, C-terminal kinase domain (RPS6KA2, Homo sapiens, UniProt Q15349)", "note": "Protocols differ between the studies behind these lines."}
{"SMILES": "COc1ccc2c(O[C@@H]3C[C@H]4C(=O)N[C@]5(C(=O)O)CC5/C=C\\CCCCC[C@H](NC(=O)OC5CCCC5)C(=O)N4C3)cc(-c3csc(NC(=O)C(C)C)n3)nc2c1C (stereo partly drawn)", "target": "RPS6KA2 N-terminal kinase domain", "test": "cell-free assay, competition with immobilised ligand", "conditions": "1 µM", "endpoint": "remaining binding", "result": "100%"}
{"SMILES": "CCN(CC)c1ccc(C2=NNC(=O)CC2C)cc1[N+](=O)[O-] (stereo not drawn)", "target": "RPS6KA2", "test": "enzyme activity, inhibitor", "conditions": "10 µM", "endpoint": "remaining activity", "result": "98%"}
{"SMILES": "CC(C)(C)c1nc2c(s1)c1nc(N)ncc1c1ccc(NS(=O)(=O)c3c(F)cccc3F)c(F)c12", "target": "RPS6KA2", "test": "enzyme activity, inhibitor, radiometric", "conditions": "1 µM", "endpoint": "remaining activity", "result": "84%"}
{"SMILES": "CCS(=O)(=O)c1cc2cc(C[C@](O)(CC(C)(C)c3ccc(F)cc3C(N)=O)C(F)(F)F)[nH]c2cn1", "target": "RPS6KA2 N-terminal kinase domain", "test": "cell-free assay, competition with immobilised ligand", "conditions": "1 µM", "endpoint": "remaining binding", "result": "100%"}
{"SMILES": "CN(C)c1ncc(F)c(-c2cnn3ncccc23)n1", "target": "RPS6KA2 C-terminal kinase domain", "test": "binding, competition with immobilised ligand", "conditions": "1 µM", "endpoint": "remaining binding", "result": "97%"}
{"SMILES": "Cc1ccc(NC(=O)c2ccc(C)c(C(F)(F)F)c2)cc1C#Cc1nn(C2CCC(O)CC2)c2ncnc(N)c12 (stereo not drawn)", "target": "RPS6KA2", "test": "cell-free assay", "conditions": "10 µM", "endpoint": "remaining signal", "result": "38%"}
{"SMILES": "N[C@H]1CCN(c2nccc(-c3cnn4ncccc34)n2)C1", "target": "RPS6KA2 C-terminal kinase domain", "test": "binding, competition with immobilised ligand", "conditions": "1 µM", "endpoint": "remaining binding", "result": "91%"}
{"SMILES": "Cc1ccc(C(=O)NCc2ccsc2)cc1C#Cc1cn(C(C)C)c2ncnc(N)c12", "target": "RPS6KA2", "test": "enzyme activity, inhibitor", "conditions": "1 µM", "endpoint": "activity vs control", "result": "85%"}
{"SMILES": "CCOc1cc(-c2nncn2C)ccc1Nc1ncc2cc(C)nc(NCC(C)(C)C)c2n1", "target": "RPS6KA2", "test": "enzyme activity, inhibitor, FRET", "conditions": "1 µM", "endpoint": "inhibition", "result": "< 15%"}
{"SMILES": "O=c1nc(-c2ccccn2)sc2ccccc12", "target": "RPS6KA2 N-terminal kinase domain", "test": "binding, competition with immobilised ligand", "conditions": "1 µM", "endpoint": "remaining binding", "result": "100%"}
{"SMILES": "C[C@@H]1CCN(c2nccc(-c3cnn4ncccc34)n2)C1", "target": "RPS6KA2 C-terminal kinase domain", "test": "binding, competition with immobilised ligand", "conditions": "1 µM", "endpoint": "remaining binding", "result": "45%"}
{"SMILES": "CNC(=O)c1ccc(Nc2ncc(C(F)(F)F)c(NCc3nccnc3N(C)S(C)(=O)=O)n2)cc1", "target": "RPS6KA2 C-terminal kinase domain", "test": "cell-free assay, competition with immobilised ligand", "conditions": "0.1 µM", "endpoint": "remaining binding", "result": "61%"}
{"SMILES": "CN(c1nccc(-c2cnn3ncccc23)n1)C1CC1", "target": "RPS6KA2 N-terminal kinase domain", "test": "binding, competition with immobilised ligand", "conditions": "1 µM", "endpoint": "remaining binding", "result": "99%"}
{"SMILES": "COc1cc2ncnc(Nc3ccc(Oc4ccccc4)c(C)c3C)c2cc1OC", "target": "RPS6KA2", "test": "enzyme activity, inhibitor", "conditions": "1 µM", "endpoint": "inhibition", "result": "2%"}
{"SMILES": "O=C(NCCCC1CCCCC1)c1ccc(CNC(=O)c2cnn(-c3ccccc3)c2C(F)(F)F)cc1", "target": "RPS6KA2 C-terminal kinase domain", "test": "cell-free assay, competition with immobilised ligand", "conditions": "0.1 µM", "endpoint": "remaining binding", "result": "96%"}
{"SMILES": "CNCc1ccc(-c2cc(-c3nc(-c4ccc(S(=O)(=O)C(C)C)cc4)cnc3N)on2)cc1", "target": "RPS6KA2", "test": "enzyme activity, inhibitor", "conditions": "0.4 µM", "endpoint": "inhibition", "result": "17%"}
{"SMILES": "Cc1cnn2ncc(-c3ccnc(N(C)C)n3)c2c1", "target": "RPS6KA2 N-terminal kinase domain", "test": "binding, competition with immobilised ligand", "conditions": "1 µM", "endpoint": "remaining binding", "result": "85%"}
{"SMILES": "Cc1ccc(C(=O)Nc2ccc(CN3CCN(C)CC3)c(C(F)(F)F)c2)cc1C#Cc1cnc2cccnn12", "target": "RPS6KA2", "test": "enzyme activity, inhibitor", "conditions": "23.5 nM", "endpoint": "activity vs control", "result": "98%"}
{"SMILES": "C[C@@H]1CN(c2cc(-c3n[nH]c4ccc(OC5(C)CC5)cc34)ncn2)C[C@H](C)O1", "target": "RPS6KA2 C-terminal kinase domain", "test": "cell-free assay, competition with immobilised ligand", "conditions": "0.1 µM", "endpoint": "remaining binding", "result": "100%"}
{"SMILES": "F[C@@H]1CCN(c2nccc(-c3cnn4ncccc34)n2)C1", "target": "RPS6KA2 N-terminal kinase domain", "test": "binding, competition with immobilised ligand", "conditions": "1 µM", "endpoint": "remaining binding", "result": "93%"}
{"SMILES": "CO[C@@H](C)c1c(Nc2ccc([C@H](N(C)C(=O)C3CCS(=O)(=O)CC3)C(F)(F)F)cc2)cnc2cc(Cl)nn12", "target": "RPS6KA2 C-terminal kinase domain", "test": "cell-free assay, competition with immobilised ligand", "conditions": "1 µM", "endpoint": "remaining binding", "result": "79%"}
{"SMILES": "Nc1ncnc2occ(-c3ccc(NC(=O)Nc4cc(C(F)(F)F)ccc4F)cc3)c12", "target": "RPS6KA2 C-terminal kinase domain", "test": "cell-free assay, inhibitor", "conditions": "20 µM", "endpoint": "remaining signal", "result": "2.3%"}
{"SMILES": "NS(=O)(=O)c1cc(NC(=O)C2(c3ccccc3Cl)CC2)ccc1Oc1cccc(Cl)c1", "target": "RPS6KA2 C-terminal kinase domain", "test": "cell-free assay, competition with immobilised ligand", "conditions": "1 µM", "endpoint": "remaining binding", "result": "100%"}
{"SMILES": "Cc1ccc(Nc2nccc(N(C)c3ccc4c(C)n(C)nc4c3)n2)cc1S(N)(=O)=O", "target": "RPS6KA2", "test": "enzyme activity, inhibitor", "conditions": "0.3 µM", "endpoint": "inhibition", "result": "27%"}
